Test [1] has as its target Mu-type opioid receptor (Cavia porcellus, UniProt P97266). The test is described as follows: Binding affinity at mu opioid receptor in guinea pig brain by [3H]DAMGO displacement. In a few lines: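 Adult male guinea pig whole-brain membranes in 50 mM Tris-HCl pH 7.4, preincubated 25 °C 30 min to strip endogenous peptides. Buffer contains BSA and peptidase inhibitors. Tritiated ligand at 0.75 nM (delta), 1.0 nM (mu) or 1.5 nM (kappa). Ten concentrations over 800-fold range, in duplicate. Nonspecific binding with 10 µM naltrexone. Incubated 25 °C 3 h, filtered, counted; nonlinear least-squares fit.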

Test [2] concerns the target Kappa-type opioid receptor (Cavia porcellus, UniProt P41144). The test is described as follows: Binding affinity at kappa opioid receptor in guinea pig brain by [3H]U-69593 displacement. In a few lines:
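Adult male guinea pig whole-brain membranes in 50 mM Tris-HCl pH 7.4, preincubated 25 °C 30 min to strip endogenous peptides. Buffer contains BSA and peptidase inhibitors. Ten concentrations over 800-fold range, in duplicate. Nonspecific binding with 10 µM naltrexone. Incubated 25 °C 3 h, filtered, counted; nonlinear least-squares fit.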

For test [3], the species on record is Cavia porcellus. The test is described as follows: Inhibition of electrically induced smooth muscle contraction in guinea pig ileum. The class given is functional. The method, boiled down:
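Longitudinal muscle-myenteric plexus strips from ileum of male Hartley guinea pigs (250-500 g), held in 37 °C oxygenated Krebs buffer, 1 g tension. Transmural stimulation at 0.1 Hz, 0.4-ms supramaximal pulses; no peptidase inhibitors. Cumulative agonist doses, 3 min each; % inhibition of contraction height. μ-selectivity checked with 1000 nM CTAP. IC50 from Hill-equation fit, mean of two to four tissues.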

Kappa-type opioid receptor, sequence (P41144 whole entry): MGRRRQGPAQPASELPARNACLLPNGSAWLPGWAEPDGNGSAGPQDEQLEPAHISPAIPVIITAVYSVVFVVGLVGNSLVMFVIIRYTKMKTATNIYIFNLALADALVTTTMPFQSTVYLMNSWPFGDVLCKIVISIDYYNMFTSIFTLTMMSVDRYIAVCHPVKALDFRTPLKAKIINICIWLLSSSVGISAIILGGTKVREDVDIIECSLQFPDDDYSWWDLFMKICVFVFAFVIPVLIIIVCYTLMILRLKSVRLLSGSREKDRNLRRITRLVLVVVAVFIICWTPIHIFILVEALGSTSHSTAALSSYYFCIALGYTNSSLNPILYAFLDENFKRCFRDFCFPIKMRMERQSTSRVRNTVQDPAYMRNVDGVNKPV
Mu-type opioid receptor, sequence (P97266 whole entry): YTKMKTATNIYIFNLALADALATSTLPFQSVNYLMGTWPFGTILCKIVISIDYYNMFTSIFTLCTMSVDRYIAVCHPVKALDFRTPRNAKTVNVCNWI

With `CC[C@H](C)[C@@H]1NC(=O)[C@H](CCCN=C(N)N)NC(=O)[C@H](CCCN=C(N)N)NC(=O)[C@H](NC(=O)[C@H](Cc2ccccc2)NC(=O)CNC(=O)CNC(=O)[C@@H](N)Cc2ccc(O)cc2)C(C)(C)SSC(C)(C)[C@@H](C(N)=O)NC(=O)[C@@H]2CCCN2C(=O)[C@H](CCCN=C(N)N)NC1=O`, the results for the IC50 in test [1] and in test [2] were 224 nM and 26.1 nM, respectively.

In the case of `CC[C@H](C)[C@@H]1NC(=O)[C@H](CCCN=C(N)N)NC(=O)[C@H](CCCN=C(N)N)NC(=O)[C@@H](NC(=O)[C@H](Cc2ccccc2)NC(=O)CNC(=O)CNC(=O)[C@@H](N)Cc2ccc(O)cc2)CSSC(C)(C)[C@H](C(N)=O)NC(=O)[C@@H]2CCCN2C(=O)[C@H](CCCN=C(N)N)NC1=O`, the results for the IC50 in test [1] and in test [2] were 17 nM and 1 nM, respectively. On the same counts, the results for `CC[C@H](C)[C@@H]1NC(=O)[C@H](CCCN=C(N)N)NC(=O)[C@H](CCCN=C(N)N)NC(=O)[C@H](NC(=O)[C@H](Cc2ccccc2)NC(=O)CNC(=O)CNC(=O)[C@@H](N)Cc2ccc(O)cc2)C(C)(C)SSC[C@@H](C(N)=O)NC(=O)[C@@H]2CCCN2C(=O)[C@H](CCCN=C(N)N)NC1=O` are 87.1 nM and 87.1 nM. Taken in the same sequence, the figures for `CC[C@H](C)[C@@H]1NC(=O)[C@H](CCCN=C(N)N)NC(=O)[C@H](CCCN=C(N)N)NC(=O)[C@H](NC(=O)[C@H](Cc2ccccc2)NC(=O)CNC(=O)CNC(=O)[C@@H](N)Cc2ccc(O)cc2)C(C)(C)SSC(C)(C)[C@H](C(N)=O)NC(=O)[C@@H]2CCCN2C(=O)[C@H](CCCN=C(N)N)NC1=O` were 563 nM and 70.5 nM. Take `CC[C@H](C)[C@H](NC(=O)[C@H](CCCN=C(N)N)NC(=O)[C@H](CCCN=C(N)N)NC(=O)[C@@H](CC(C)C)NC(=O)[C@H](Cc1ccccc1)NC(=O)CNC(=O)CNC(=O)[C@@H](N)Cc1ccc(O)cc1)C(=O)N[C@@H](CCCN=C(N)N)C(=O)N1CCC[C@H]1C(=O)N[C@@H](CCCCN)C(N)=O`: the midpoint of inhibition in test [3], the IC50, lay at 94 nM. With `CC[C@H](C)[C@@H]1NC(=O)[C@H](CCCN=C(N)N)NC(=O)[C@H](CCCN=C(N)N)NC(=O)[C@H](NC(=O)[C@H](Cc2ccccc2)NC(=O)CNC(=O)CNC(=O)[C@@H](N)Cc2ccc(O)cc2)C(C)(C)SSC[C@H](C(N)=O)NC(=O)[C@@H]2CCCN2C(=O)[C@H](CCCN=C(N)N)NC1=O`, the IC50 (in general, the point on the concentration scale where inhibition reaches its midpoint) in test [1] was determined as 51.1 nM; in test [2], 18 nM. On the same counts, the results for `CC[C@H](C)[C@@H]1NC(=O)[C@H](CCCN=C(N)N)NC(=O)[C@H](CCCN=C(N)N)NC(=O)[C@H](NC(=O)[C@H](Cc2ccccc2)NC(=O)CNC(=O)CNC(=O)[C@@H](N)Cc2ccc(O)cc2)CSSC(C)(C)[C@H](C(N)=O)NC(=O)[C@@H]2CCCN2C(=O)[C@H](CCCN=C(N)N)NC1=O` are 108 nM and 100 nM. Turning to `CC[C@H](C)[C@H](NC(=O)[C@H](CCCN=C(N)N)NC(=O)[C@H](CCCN=C(N)N)NC(=O)[C@H](CC(C)C)NC(=O)[C@H](Cc1ccccc1)NC(=O)CNC(=O)CNC(=O)[C@@H](N)Cc1ccc(O)cc1)C(=O)N[C@@H](CCCN=C(N)N)C(=O)N1CCC[C@H]1C(=O)NC(CCCCN)C(N)=O` (stereo in doubt), the figures for the IC50 in test [1] and in test [3] were 9.9 nM and 1.07 nM, respectively. Regarding `CC[C@H](C)[C@H](NC(=O)[C@H](CCCN=C(N)N)NC(=O)[C@H](CCCN=C(N)N)NC(=O)C(CC(C)C)NC(=O)[C@H](Cc1ccccc1)NC(=O)CNC(=O)CNC(=O)[C@@H](N)Cc1ccc(O)cc1)C(=O)N[C@@H](CCCN=C(N)N)C(=O)N1CCC[C@H]1C(=O)N[C@H](CCCCN)C(N)=O` (stereo in doubt), the figures for the IC50 in test [1] and in test [3] were 5.2 nM and 0.3 nM, respectively.

These data come from ChEMBL document CHEMBL1127406 (J Med Chem, 1994).
